ChEMBL document CHEMBL3856186, “Partial Activation and Inhibition of TRPV1 Channels by Evodiamine and Rutaecarpine, Two Major Components of the Fruits of Evodia rutaecarpa” (J Nat Prod, 2016)
Calls of active or inactive are those of the source. The calls are words filed in the database; no cut-off is given here.

How the values were obtained:
Assay type in all cases: cell-based
[1] = biological target: Transient receptor potential cation channel subfamily V member 1 (Rattus norvegicus) (UniProt O35433); assay: Partial antagonist activity at rat TRPV1 expressed in HEK293 cells assessed as effect on capsaicin-induced inward current at 0.6 uM by whole-cell patch clamp method (reference value: -327.4 +/- 52.3 pA/pF)
Sequence of Transient receptor potential cation channel subfamily V member 1 (Rattus norvegicus) (O35433 whole entry): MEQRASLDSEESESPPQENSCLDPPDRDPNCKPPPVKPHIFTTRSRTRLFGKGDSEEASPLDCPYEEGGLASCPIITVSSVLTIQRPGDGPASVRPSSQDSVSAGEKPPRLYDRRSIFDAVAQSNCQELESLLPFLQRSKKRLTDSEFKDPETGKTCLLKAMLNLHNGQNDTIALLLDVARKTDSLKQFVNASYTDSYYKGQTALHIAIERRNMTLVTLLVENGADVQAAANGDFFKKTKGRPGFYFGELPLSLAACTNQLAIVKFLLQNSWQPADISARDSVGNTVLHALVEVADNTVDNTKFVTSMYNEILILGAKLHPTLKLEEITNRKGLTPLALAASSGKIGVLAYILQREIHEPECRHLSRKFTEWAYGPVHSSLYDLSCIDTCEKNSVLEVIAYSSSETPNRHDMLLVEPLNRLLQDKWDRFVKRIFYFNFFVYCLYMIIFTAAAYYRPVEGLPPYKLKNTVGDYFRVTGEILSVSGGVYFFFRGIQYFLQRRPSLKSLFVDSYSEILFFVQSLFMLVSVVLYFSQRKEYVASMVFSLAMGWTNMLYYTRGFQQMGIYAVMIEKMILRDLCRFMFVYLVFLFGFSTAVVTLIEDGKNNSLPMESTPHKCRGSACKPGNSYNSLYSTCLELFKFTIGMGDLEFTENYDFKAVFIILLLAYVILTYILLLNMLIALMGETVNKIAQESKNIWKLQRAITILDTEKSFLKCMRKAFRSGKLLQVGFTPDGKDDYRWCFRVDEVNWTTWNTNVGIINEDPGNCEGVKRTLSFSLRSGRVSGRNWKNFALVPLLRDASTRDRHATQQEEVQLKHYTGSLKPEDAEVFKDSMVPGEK
In short: (§1)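 HEK293 cells transiently expressing rat TRPV1 (EGFP cotransfected) were patched in whole-cell mode 1 day post-transfection. Cells were held at −60 mV in Ca2+-containing standard bath (pH 7.4) at ~25 °C. Capsaicin-evoked peak current amplitude was quantified. Sigmoidal curve fitting gave EC50 or IC50 values.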

[2] = biological target: Transient receptor potential cation channel subfamily V member 1 (Rattus norvegicus) (UniProt O35433); assay: Partial antagonist activity at rat TRPV1 expressed in HEK293 cells assessed as effect on capsaicin-induced inward current at 0.6 uM by whole-cell patch clamp method (reference value: -431 +/- 43.1 pA/pF); in short: as §1
[3] = biological target: Transient receptor potential cation channel subfamily V member 1 (Rattus norvegicus) (UniProt O35433); assay: Partial antagonist activity at rat TRPV1 expressed in HEK293 cells assessed as effect on capsaicin-induced inward current at 10 uM by whole-cell patch clamp method (reference value: -7 +/- 2.6 pA/pF); in short: as §1
[4] = biological target: Transient receptor potential cation channel subfamily V member 1 (Rattus norvegicus) (UniProt O35433); assay: Partial antagonist activity at rat TRPV1 expressed in HEK293 cells assessed as effect on capsaicin-induced inward current at 0.1 uM by whole-cell patch clamp method (reference value: -[…] +/- […] pA/pF)
[5] = biological target: Transient receptor potential cation channel subfamily V member 1 (Rattus norvegicus) (UniProt O35433); assay: Partial antagonist activity at rat TRPV1 expressed in HEK293 cells assessed as effect on capsaicin-induced inward current at 10 uM by whole-cell patch clamp method (reference value: -327.4 +/- 52.3 pA/pF); in short: as §1
[6] = biological target: Transient receptor potential cation channel subfamily V member 1 (Rattus norvegicus) (UniProt O35433); assay: Partial antagonist activity at rat TRPV1 expressed in HEK293 cells assessed as effect on capsaicin-induced inward current at 10 uM by whole-cell patch clamp method (reference value: -[…] +/- […] pA/pF)
[7] = biological target: Transient receptor potential cation channel subfamily V member 1 (Rattus norvegicus) (UniProt O35433); assay: (§2) Partial antagonist activity at rat TRPV1 expressed in HEK293 cells assessed as effect on capsaicin current density at 10 uM pretreated for 180 sec followed by capsaicin addition at -60 mV holding potential in presence of extracellular calcium by whole-cell patch-clamp method (reference value: -327.4 +/- 52.3 pA/pF); in short: as §1
[8] = biological target: Transient receptor potential cation channel subfamily V member 1 (Rattus norvegicus) (UniProt O35433); assay: Agonist activity at rat TRPV1 channel expressed in HEK293 cells assessed as induction of inward current at 10 uM and -60 mV holding potential by whole-cell patch-clamp method
In short: (§3)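 Rat TRPV1 cDNA and an EGFP reporter were cotransfected into HEK293 cells, with recording 1 day later. Whole-cell voltage clamp was run at room temperature (~25 °C) in standard bath (2 mM CaCl2, pH 7.4) with a KCl/MgATP/EGTA pipette solution. Steps from −100 to +100 mV (100 ms) gave I–V curves. Agonist was applied until desensitization, and peak current was scored. EC50 came from a sigmoidal fit.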

[9] = biological target: Transient receptor potential cation channel subfamily V member 1 (Rattus norvegicus) (UniProt O35433); assay: Partial antagonist activity at rat TRPV1 expressed in HEK293 cells assessed as effect on capsaicin-induced inward current at 1 uM by whole-cell patch clamp method (reference value: -327.4 +/- 52.3 pA/pF); in short: as §1
[10] = biological target: Transient receptor potential cation channel subfamily V member 1 (Rattus norvegicus) (UniProt O35433); assay: Partial antagonist activity at rat TRPV1 expressed in HEK293 cells assessed as effect on capsaicin-induced inward current at 0.6 uM by whole-cell patch clamp method (reference value: -480.7 +/- 96.9 pA/pF); in short: as §1
[11] = biological target: Transient receptor potential cation channel subfamily V member 1 (Rattus norvegicus) (UniProt O35433); assay: Agonist activity at rat TRPV1 channel expressed in HEK293 cells assessed as outward rectifying current at 10 uM and -60 mV holding potential by whole-cell patch-clamp method; in short: as §3
[12] = biological target: Transient receptor potential cation channel subfamily V member 1 (Rattus norvegicus) (UniProt O35433); assay: Partial antagonist activity at rat TRPV1 expressed in HEK293 cells assessed as effect on capsaicin-induced inward current at 0.6 uM by whole-cell patch clamp method (reference value: -[…] +/- […] pA/pF)
[13] = biological target: Transient receptor potential cation channel subfamily V member 1 (Rattus norvegicus) (UniProt O35433); assay: Agonist activity at rat TRPV1 channel expressed in HEK293 cells assessed as induction of maximum channel current at 10 uM at -60 mV holding potential by whole-cell patch-clamp method; in short: as §3
[14] = biological target: Transient receptor potential cation channel subfamily V member 1 (Rattus norvegicus) (UniProt O35433); assay: Partial antagonist activity at rat TRPV1 expressed in HEK293 cells assessed as effect on capsaicin-induced inward current at 1 uM by whole-cell patch clamp method (reference value: -7 +/- 2.6 pA/pF); in short: as §1
[15] = biological target: Transient receptor potential cation channel subfamily V member 1 (Rattus norvegicus) (UniProt O35433); assay: Partial antagonist activity at rat TRPV1 expressed in HEK293 cells assessed as effect on capsaicin-induced inward current at 10 uM by whole-cell patch clamp method (reference value: -151.2 +/- 33 pA/pF); in short: as §1
[16] = biological target: Transient receptor potential cation channel subfamily V member 1 (Rattus norvegicus) (UniProt O35433); assay: Partial antagonist activity at rat TRPV1 expressed in HEK293 cells assessed as effect on capsaicin-induced inward current at 1 uM by whole-cell patch clamp method (reference value: -[…] +/- […] pA/pF)
[17] = biological target: Transient receptor potential cation channel subfamily V member 1 (Rattus norvegicus) (UniProt O35433); assay: Partial antagonist activity at rat TRPV1 expressed in HEK293 cells assessed as effect on capsaicin current density at 10 uM at -60 mV holding potential in absence of extracellular calcium by whole-cell patch-clamp method (reference value: -2407.7 +/- 850.6 pA)
In short: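 Whole-cell clamp at −60 mV was done on rat TRPV1-transfected HEK293 cells (1 day) using a calcium-free bath (5 mM EGTA, no CaCl2, pH 7.4) at ~25 °C. Capsaicin-evoked peak current was measured.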

[18] = biological target: Transient receptor potential cation channel subfamily V member 1 (Rattus norvegicus) (UniProt O35433); assay: Agonist activity at rat TRPV1 channel expressed in HEK293 cells assessed as reversal potential at 10 uM and -60 mV holding potential by whole-cell patch-clamp method; in short: as §3
[19] = biological target: Transient receptor potential cation channel subfamily V member 1 (Rattus norvegicus) (UniProt O35433); assay: Partial antagonist activity at rat TRPV1 expressed in HEK293 cells assessed as effect on capsaicin-induced inward current at 0.1 uM by whole-cell patch clamp method (reference value: -480.7 +/- 96.9 pA/pF); in short: as §1
[20] = biological target: Transient receptor potential cation channel subfamily V member 1 (Rattus norvegicus) (UniProt O35433); assay: as §2, with “1” for “10”; in short: as §1

CN1c2ccccc2C(=O)N2CCc3c([nH]c4ccccc34)C21 (stereo not given) showed an Activity [1] of -208 pA/pF, an Activity [2] of -328 pA/pF and an Activity [3] of -165 pA/pF. It also gave an Activity [4] of -492 pA/pF, an Activity [5] of -160 pA/pF and an Activity [6] of -393 pA/pF. The Activity [7] was -60.3 pA/pF, the Activity [8] was “Active” and the Activity [9] was -195 pA/pF. The Activity [10] was -422 pA/pF, the Activity [11] was “Active” and the Activity [12] was -528 pA/pF. The Activity [13] was -143 pA/pF, the Activity [14] was -81.7 pA/pF and the Activity [15] was -172 pA/pF. The Activity [16] was -370 pA/pF, the Activity [17] was -2400 pA/pF and the Activity [18] was 0 mV. For the same molecule, the Activity [19] was -416 pA/pF and the Activity [20] was -132 pA/pF.
